Results of several laboratories.
Cell line: MDA-MB-231
Read-out: cell growth or viability

Structure (SMILES)	assay	setting	measurement	value
CCNc1nc2ccc(-c3c/c(=N\c4ccccc4NC(=O)CCN)c4ccccc4o3)cc2o1	CCK-8	1 µM	inhibition	54.2%
O=C(Nc1ccccc1)Nc1ccc(Oc2nc3ccccc3n3cnnc23)cc1	MTT	50 µM, 24 h	viability	59.2%
C[C@H](N)C(=O)Nc1ccccc1/N=c1\cc(-c2ccc3c(c2)OCCO3)oc2c(N)cccc12	CCK-8	1 µM	inhibition	-1.6%
Nc1nc(S)nc(O)c1N=Cc1cn(-c2ccccc2)nc1-c1ccccc1	–	48 h	CC50	> 20 µM
Cc1ccc(C=NNC(=O)C2CC(=O)N(c3ccc(F)cc3F)C2)cc1 (stereo not drawn)	MTT	72 h	EC50	22.8 µM
CNC(=O)c1cc(Oc2ccc(NC(=O)Nc3ccc(Cl)c(C(F)(F)F)c3)cc2)ccn1	MTT	25 µM, 24 h	viability	24.3%
Cc1ccc(-c2nn(-c3ccccc3)cc2C=Nc2c(N)nc(S)nc2O)cc1	–	48 h	CC50	14.3 µM
O=C(NN=Cc1ccc(Br)cc1)C1CC(=O)N(c2ccc(F)cc2F)C1 (stereo not drawn)	MTT	72 h	EC50	22.6 µM
O=C(Nc1ccc(Cl)cc1)Nc1ccc(Oc2nc3ccccc3n3cnnc23)cc1	MTT	100 µM, 24 h	viability	46.6%
CCN(N=Cc1ccc(Br)cc1)C(=O)C1CC(=O)N(c2ccc(F)cc2F)C1 (stereo not drawn)	MTT	72 h	EC50	32.9 µM
COc1cccc(NC(=O)Nc2ccc(Oc3nc4ccccc4n4cnnc34)cc2)c1	MTT	3.125 µM, 24 h	viability	91.5%
NCCC(=O)Nc1ccccc1/N=c1\cc(-c2ccc3c(c2)OCCO3)oc2cc(F)ccc12	CCK-8	1 µM	inhibition	52.9%
